Shown are actives, neighbours in structure and some others; about 2.9% of the full set was active somewhere.
TAG inh: triacylglycerol accumulation inhibition. H9c2 cells, Nile Red lipid (TAG) fluorescence; cells loaded with 200 µM oleic acid. inhibition, % at 12.5 µM. hit rate 0.66% among 230,000. AID 651582;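 active = pattern-corrected inhibition of lipid staining of at least 50% with the nuclear-stain viability signal not falling by more than 50%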;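 also: 0% = DMSO wells and 100% = triacsin C control wells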
T cruzi repl: blocks replication of Trypanosoma cruzi; hit rate 1.4% among 300,000; inhibition, % (test concentration not listed); T. cruzi beta-gal in NIH3T3, luminescence, 90 h;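 active = mean inhibition across valid replicates above about 55%, limit read from the data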;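 also: signal also drops with host cell toxicity which is not excluded here; 0% = plate median of DMSO wells and 100% = zero luminescence signal; higher percent means less beta-gal luminescence so fewer parasites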
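Incubation – ≥90 h infection period, 3 h prior cell attachment · System – NIH/3T3 fibroblasts plus reporter T. cruzi · Doses – compound pinned at 50 nL/well, DMSO · Read-out basis – percent inhibition of parasite-derived β-gal signal · Signal – luminescent β-galactosidase signal after 60 min lysis · Also added – 5000 T. cruzi trypomastigotes/well · Medium – Low-serum DMEM with 2% FBS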
beta cell repl: MIN6 beta-cell proliferation induction; proliferation, % at 10 µM; AID 2380; hit rate 0.29% among 330,000; MIN6 cells proliferation, ATPlite luminescence, 48 h; cells starved in 0.2% serum; 100% = growth in 10% serum;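 active = compounds whose signal lies at least 3.5 SD above the mean of all wells on their plate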;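 also: 0% = DMSO-treated cells in low-serum medium and 100% = 10% serum control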
Rev-erbA mod: Rev-erb alpha (human) modulation | P20393 | Rev-erbα–FITC-DNA binding, fluorescence polarization, 90 min | activity, % at 10 µM | hit rate 0.79% among 370,000 | AID 1259318;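 active = activity above about 14%, limit read from the data; passing the limit was not always enough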;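 also: 0% = DMSO wells with 35 nM protein and 100% = DMSO wells with 750 nM protein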
Target sequence (P20393 whole entry, looked up): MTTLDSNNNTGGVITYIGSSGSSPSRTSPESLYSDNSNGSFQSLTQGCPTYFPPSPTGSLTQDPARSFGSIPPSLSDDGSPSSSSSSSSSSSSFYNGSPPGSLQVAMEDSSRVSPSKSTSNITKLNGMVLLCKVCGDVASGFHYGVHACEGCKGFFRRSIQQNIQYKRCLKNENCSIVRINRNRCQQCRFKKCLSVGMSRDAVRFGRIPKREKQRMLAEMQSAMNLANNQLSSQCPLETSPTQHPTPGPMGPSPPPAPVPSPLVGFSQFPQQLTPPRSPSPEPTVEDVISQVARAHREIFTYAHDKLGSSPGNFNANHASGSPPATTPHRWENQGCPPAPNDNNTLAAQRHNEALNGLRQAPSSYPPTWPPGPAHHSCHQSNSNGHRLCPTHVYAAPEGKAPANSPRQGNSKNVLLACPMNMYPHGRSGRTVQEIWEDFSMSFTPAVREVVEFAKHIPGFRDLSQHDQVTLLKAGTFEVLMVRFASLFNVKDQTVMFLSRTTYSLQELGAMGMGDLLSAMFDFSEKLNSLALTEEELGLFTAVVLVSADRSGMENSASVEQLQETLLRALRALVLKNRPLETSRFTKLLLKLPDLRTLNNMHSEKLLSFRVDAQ
iPSC survival up: increases survival of single human iPS cells | AID 602274 | survival enhancement, % at 20 µM | hit rate 0.044% among 360,000 | hiPSC single-cell survival, ATPlite luminescence; 100% = ROCK inhibitor wells, 0% = DMSO; in the data active = survival enhancement above about 18%;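 also: cells exposed to compounds for 16 hours before the ATP read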
PG9 binder: PG9 antibody binding by small molecule. inhibition, % at 6.7 µM. hit rate 0.43% among 360,000. TR-FRET gp120-PG9 antibody binding; in the data active = inhibition above about 8.5%
* = called active by the depositor; x = not tested or not shown.

SMILES	TAG inh	T cruzi repl	beta cell repl	Rev-erbA mod	iPSC survival up	PG9 binder
CCN1CCN(c2ccc(NC(=O)CCc3c(C)nc4c(-c5ccc(F)cc5)c(C)nn4c3C)cc2)CC1	x	64*	-6	9	-4	-2
COc1ccc(NS(=O)(=O)c2cccc(C(=O)NNC(=O)c3cc(C)oc3C)c2)cc1	x	-9	-1	2	2	1
COC(=O)c1cc2c(c3c4ccccc4n(S(=O)(=O)c4ccc(C)cc4)c13)C(=O)N(C)C2	x	x	x	-3	x	3
Cc1cccc(NC(=S)N2CCn3cccc3C2c2cccnc2)c1 (centres undefined)	-29	12	0	-1	-2	1
Cc1cccc2sc(N(CCN(C)C)C(=O)C3CCN(S(=O)(=O)c4cccs4)CC3)nc12	-1	57*	6	-1	0	-1
O=C(CNC(=O)c1ccco1)Nc1ccc(Br)cc1	x	1	2	-4	1	-1
COc1ccc(Nc2cc(C)c3c(O)cccc3n2)cc1	-1	60*	-5	0	-1	-2
CC(=O)ON1C(C)(C)Cc2noc(N)c2C1(C)C	6	-8	-3	6	2	0
Cc1ccc(-n2nc(C)c3c(C)cc(=O)[nH]c32)cc1	x	-2	-2	-3	22*	-3
O=C(CCNC(=O)c1ccccc1Cl)Nc1nc(-c2ccc3ccccc3c2)cs1	x	56*	-6	-5	1	0
CCOc1ncccc1C(=O)Nc1ccccc1N1CCOCC1	-9	x	-3	5	-2	-1
Brc1ccc(C2C3=C(Nc4ncnn42)c2ccccc2OC3c2ccncc2)cc1 (centres undefined)	x	60*	-5	1	-1	1
COc1ccc(Nc2nc(-c3cccc([N+](=O)[O-])c3)nc3ccccc23)cc1	x	65*	-4	7	1	1
Brc1ccc(OCc2ccccc2)c(CNCc2ccncc2)c1	x	56*	-2	0	7	1
CC(=NNc1nc2ccccc2s1)c1ccncn1	64*	x	x	-3	-2	-2
Clc1ccc(OCCn2ccnc2)cc1Cl	x	59*	-2	1	1	-3
COc1cc2c(cc1OC)C(c1cc3cccc(C)c3[nH]c1=O)N(C(=O)c1ccco1)CC2 (centres undefined)	x	58*	0	-1	0	0
COc1cccc(C2=Cc3ccc(F)cc3C(CC(C)=O)N2c2ccc(C#CC3(O)CCCCC3)cc2)c1 (centres undefined)	x	x	x	0	0	2
O=C(Nc1ccc(-c2nc3ncccc3o2)cc1)c1ccc(Br)o1	69*	6	0	22	-1	41*
COc1ccc(SCCc2ccncc2)cc1	-7	70*	-4	-1	0	0
Cc1c(C(=O)Nc2cccc([N+](=O)[O-])c2)csc1-c1ccccc1	x	60*	-6	1	-3	0
N#Cc1c(-c2ccccc2)cc(-c2cccs2)nc1SCC(=O)O	x	-1	-6	3	0	1
CN1CCN(C(CNS(=O)(=O)c2ccc(F)cc2)c2cccnc2)CC1 (centres undefined)	-6	31	-1	-2	-2	-1
C=CCN(CC=C)C(=S)NC(=O)c1ccc(OC)cc1	22	33	-3	0	-1	0
Cc1nn(Cc2cccc(Oc3ccccc3)c2)c(C)c1NC(=O)NC12CC3CC(CC(C3)C1)C2	x	57*	-1	1	-1	0
Cc1cc(C)c(C#N)c(SCc2nnc(-c3ccccc3[N+](=O)[O-])o2)n1	1	69*	0	-1	-2	2
COc1cccc(NC(=S)/C(=C(\[O-])c2cc(C)n(-c3ccccc3F)c2C)[n+]2ccc(N(C)C)cc2)c1	-9	75*	-6	3	-4	-1
O=C(c1ccccc1)N(Cc1cccnc1)C1(C(=O)Nc2ccccc2)CCCCC1	x	-2	-2	-3	1	0
COc1ccc(-n2nc(C(=O)NCC(=O)Nc3cc(OC)c(OC)c(OC)c3)c3ccccc3c2=O)cc1Cl	x	34	1	0	0	0

Bioassay records as filed in PubChem.
